The species named for series [1] is Mus musculus. As to the kind of experiment: Induction of neurogenesis in C57/BL6 mouse neuronal progenitor cells derived neurospheres isolated from adult ventricular-subventricular zone assessed as increase in neurosphere size at 1 to 5 uM measured after 4 days in presence of FGF or EGF by bright field microscopy analysis. The series is classed as functional. The procedure, abridged:
(§1)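 Primary neurospheres from adult mouse V-SVZ neural stem and progenitor cells, cultured 4 days with FGF and EGF and compound at 1 or 5 µM; DMSO vehicle control, PF06447475 as reference LRRK2 inhibitor. Proliferation read as total neurosphere area per bright-field field by ImageJ macro, expressed relative to DMSO (=100); 6 fields per triplicate, three independent experiments, mean ± SEM.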

The nature of series [2]: Induction of neurogenesis in C57/BL6 mouse neural stem cells derived neurospheres isolated from adult ventricular-subventricular zone assessed as increase in total area of neurosphere at 1 to 5 uM measured after 4 days in presence of FGF or EGF by bright field microscopy analysis relative to control. In kind it is functional. The method, boiled down:
as §1

The species named for series [3] is Mus musculus. The series is described as follows: Induction of neurogenesis in C57/BL6 mouse neural stem cells derived neurospheres isolated from adult ventricular-subventricular zone assessed as increase in neurosphere size at 1 to 5 uM measured after 4 days in presence of FGF or EGF by bright field microscopy analysis. The series is classed as functional. The method, boiled down:
as §1

Series [4] concerns the target T1, Leucine-rich repeat serine/threonine-protein kinase 2 (Homo sapiens, UniProt Q5S007). As to the kind of experiment: Inhibition of wild type human GST-tagged LRRK2 (970 to 2527 residues) expressed in baculovirus expression system assessed as reduction in ADP formation at 10 uM using LRRKtide as substrate measured after 1 hr in presence of ATP by Adapta assay relative to control. The procedure, abridged: (§2)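 Fluorescence immunoassay detecting ADP formed by the kinase reaction. Each compound screened at a single fixed concentration of 10 µM and reported as percent inhibition.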

In series [5] the target is T1, Leucine-rich repeat serine/threonine-protein kinase 2. The series is described as follows: Inhibition of LRRK2 in human iPSC derived neuronal progenitor cells stably expressing TCF/LEF luciferase reporter gene assessed as increase in AXIN2 mRNA expression in presence of Wnt3a by TaqMan probe based RT-PCR analysis. In general terms: In a reporter assay the amount or activity of a reporter protein is the signal.

Series [6] shares this target. The series is described as follows: Inhibition of LRRK2 in human iPSC derived neuronal progenitor cells stably expressing TCF/LEF luciferase reporter gene assessed as modulation of Wnt/beta-catenin signaling pathway by measuring TCF/LEF dependent beta-catenin mediated transcriptional activity measured after 24 hrs in presence of Wnt3a by Steady-Glo luciferase assay relative to control. The method, boiled down: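 TCF/LEF luciferase reporter activity measured with Wnt3a supplied as conditioned medium from Wnt3a-expressing cells. Compounds screened at 1 and 10 µM. For dose curves, serial dilutions spanned 0.01–20.00 µM, with each concentration repeated eight times. Values are fold increase over DMSO vehicle (average ± SD for the curves).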

Series [7] relates to Leucine-rich repeat serine/threonine-protein kinase 2 (Homo sapiens), Q5S007 [G2019S]. The series is described as follows: Inhibition of human GST-tagged LRRK2 G2019S mutant (970 to 2527 residues) expressed in baculovirus expression system assessed as reduction in ADP formation at 10 uM using LRRKtide as substrate measured after 1 hr in presence of ATP by Adapta assay relative to control. The method, boiled down:
as §2

Series [8] concerns the target T1, Leucine-rich repeat serine/threonine-protein kinase 2. The series is described as follows: Inhibition of LRRK2 in human iPSC derived neuronal progenitor cells stably expressing TCF/LEF luciferase reporter gene assessed as increase in AXIN2 mRNA expression in absence of Wnt3a by TaqMan probe based RT-PCR analysis.
For series [9], the target named is Leucine-rich repeat serine/threonine-protein kinase 2 (Homo sapiens, UniProt Q5S007, G2019S). The series is described as follows: Inhibition of human GST-tagged LRRK2 G2019S mutant (970 to 2527 residues) expressed in baculovirus expression system assessed as reduction in ADP formation using LRRKtide as substrate measured after 1 hr in presence of ATP by Adapta assay. The method, boiled down:
(§3)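 Fluorescence immunoassay detecting ADP formed in the kinase reaction. Dose-response run at ten concentrations per compound in two independent experiments. IC50 given ± standard deviation.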

Series [10] has as its target T1, Leucine-rich repeat serine/threonine-protein kinase 2. As to the kind of experiment: Inhibition of LRRK2 in human iPSC derived neuronal progenitor cells stably expressing TCF/LEF luciferase reporter gene assessed as modulation of Wnt/beta-catenin signaling pathway by measuring TCF/LEF dependent beta-catenin mediated transcriptional activity at 10 uM measured after 24 hrs in presence of Wnt3a by Steady-Glo luciferase assay relative to control. The method, boiled down:
(§4)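 TCF/LEF luciferase reporter assay in human cells stimulated with Wnt3a supplied as Wnt3a-expressing cell conditioned medium; compounds at fixed 1 or 10 µM. Reporter activity expressed as fold increase over DMSO vehicle.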

For series [11] the target is unchanged. As to the kind of experiment: Inhibition of wild type human GST-tagged LRRK2 (970 to 2527 residues) expressed in baculovirus expression system assessed as reduction in ADP formation using LRRKtide as substrate measured after 1 hr in presence of ATP by Adapta assay. The method, boiled down: as §3
The target is the same in series [12]. As to the kind of experiment: Inhibition of LRRK2 in human iPSC derived neuronal progenitor cells stably expressing TCF/LEF luciferase reporter gene assessed as modulation of Wnt/beta-catenin signaling pathway by measuring TCF/LEF dependent beta-catenin mediated transcriptional activity at 1 uM measured after 24 hrs in presence of Wnt3a by Steady-Glo luciferase assay relative to control. The method, boiled down:
as §4

The nature of series [13]: Permeability of compound in PBS/EtOH buffer (7:3) at 100 ul and pH 7.4 after 2 hrs and 30 mins by UV plate reader based PAMPA-BBB assay. To be noted: read-out: permeability. In kind it is ADME. The method, boiled down:
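PAMPA-BBB using porcine brain lipid membrane; in vitro permeability (Pe) determined alongside ten commercial drugs whose reported Pe values validated the assay; compounds classed CNS+ from Pe.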

Series [14] addresses Leucine-rich repeat serine/threonine-protein kinase 2 (Mus musculus) (UniProt Q5S006). As to the kind of experiment: Inhibition of LRRK2 in C57/BL6 mouse neural stem cells derived neurospheres isolated from adult ventricular-subventricular zone assessed as increase in neurosphere proliferation at 1 uM measured after 4 days presence of FGF or EGF by bright field microscopy analysis.

The target is the same in series [15]. The series is described as follows: Inhibition of LRRK2 in C57/BL6 mouse neural stem cells derived neurospheres isolated from adult ventricular-subventricular zone assessed as reduction in Rab10 phosphorylation at 10 uM using Rab10 as substrate measured after 7 days in presence of mitogens by Western blot analysis. The method, boiled down: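 Neurosphere cultures from adult mouse SVZ (2 male mice) grown 7 days with mitogens, treated with compound at 10 µM or DMSO. Cell pellets immunoblotted with monoclonal anti-phospho-Rab10 (T73); p-Rab10 quantified over three experiments, mean ± SEM.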

The target is the same in series [16]. The series is described as follows: Inhibition of LRRK2 in C57/BL6 mouse neural stem cells derived neurospheres isolated from adult ventricular-subventricular zone assessed as differentiation of neurospheres forming CNPase positive oligodendrocytes at 1 uM treated for 6 days and measured on day 7 by bisbenzimide staining based confocal microscopy. The procedure, abridged:
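Dissociated adult V-SVZ neurosphere cells plated on poly-ornithine/fibronectin and cultured 6 days without mitogens with compound at 1 µM, PF-475 reference, DMSO control; fixed day 7. Immunostained for CNPase (oligodendrocytes), β3-tubulin, GFAP, bisbenzimide nuclei; confocal counts of positive cells as % of total; 4 fields per triplicate, two independent experiments, mean ± SEM.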

Series [17] addresses T1, Leucine-rich repeat serine/threonine-protein kinase 2. As to the kind of experiment: Inhibition of wild-type human partial length LRRK2 (H970 to E2527 residues) expressed in mammalian expression system at 10 uM by Kinomescan method relative to control.

SMILES strings stand for the structures. Calls of active or inactive are those of the source. The rule behind the calls is not given here.

T1 sequence (Q5S007 whole entry, the tested form may be a part): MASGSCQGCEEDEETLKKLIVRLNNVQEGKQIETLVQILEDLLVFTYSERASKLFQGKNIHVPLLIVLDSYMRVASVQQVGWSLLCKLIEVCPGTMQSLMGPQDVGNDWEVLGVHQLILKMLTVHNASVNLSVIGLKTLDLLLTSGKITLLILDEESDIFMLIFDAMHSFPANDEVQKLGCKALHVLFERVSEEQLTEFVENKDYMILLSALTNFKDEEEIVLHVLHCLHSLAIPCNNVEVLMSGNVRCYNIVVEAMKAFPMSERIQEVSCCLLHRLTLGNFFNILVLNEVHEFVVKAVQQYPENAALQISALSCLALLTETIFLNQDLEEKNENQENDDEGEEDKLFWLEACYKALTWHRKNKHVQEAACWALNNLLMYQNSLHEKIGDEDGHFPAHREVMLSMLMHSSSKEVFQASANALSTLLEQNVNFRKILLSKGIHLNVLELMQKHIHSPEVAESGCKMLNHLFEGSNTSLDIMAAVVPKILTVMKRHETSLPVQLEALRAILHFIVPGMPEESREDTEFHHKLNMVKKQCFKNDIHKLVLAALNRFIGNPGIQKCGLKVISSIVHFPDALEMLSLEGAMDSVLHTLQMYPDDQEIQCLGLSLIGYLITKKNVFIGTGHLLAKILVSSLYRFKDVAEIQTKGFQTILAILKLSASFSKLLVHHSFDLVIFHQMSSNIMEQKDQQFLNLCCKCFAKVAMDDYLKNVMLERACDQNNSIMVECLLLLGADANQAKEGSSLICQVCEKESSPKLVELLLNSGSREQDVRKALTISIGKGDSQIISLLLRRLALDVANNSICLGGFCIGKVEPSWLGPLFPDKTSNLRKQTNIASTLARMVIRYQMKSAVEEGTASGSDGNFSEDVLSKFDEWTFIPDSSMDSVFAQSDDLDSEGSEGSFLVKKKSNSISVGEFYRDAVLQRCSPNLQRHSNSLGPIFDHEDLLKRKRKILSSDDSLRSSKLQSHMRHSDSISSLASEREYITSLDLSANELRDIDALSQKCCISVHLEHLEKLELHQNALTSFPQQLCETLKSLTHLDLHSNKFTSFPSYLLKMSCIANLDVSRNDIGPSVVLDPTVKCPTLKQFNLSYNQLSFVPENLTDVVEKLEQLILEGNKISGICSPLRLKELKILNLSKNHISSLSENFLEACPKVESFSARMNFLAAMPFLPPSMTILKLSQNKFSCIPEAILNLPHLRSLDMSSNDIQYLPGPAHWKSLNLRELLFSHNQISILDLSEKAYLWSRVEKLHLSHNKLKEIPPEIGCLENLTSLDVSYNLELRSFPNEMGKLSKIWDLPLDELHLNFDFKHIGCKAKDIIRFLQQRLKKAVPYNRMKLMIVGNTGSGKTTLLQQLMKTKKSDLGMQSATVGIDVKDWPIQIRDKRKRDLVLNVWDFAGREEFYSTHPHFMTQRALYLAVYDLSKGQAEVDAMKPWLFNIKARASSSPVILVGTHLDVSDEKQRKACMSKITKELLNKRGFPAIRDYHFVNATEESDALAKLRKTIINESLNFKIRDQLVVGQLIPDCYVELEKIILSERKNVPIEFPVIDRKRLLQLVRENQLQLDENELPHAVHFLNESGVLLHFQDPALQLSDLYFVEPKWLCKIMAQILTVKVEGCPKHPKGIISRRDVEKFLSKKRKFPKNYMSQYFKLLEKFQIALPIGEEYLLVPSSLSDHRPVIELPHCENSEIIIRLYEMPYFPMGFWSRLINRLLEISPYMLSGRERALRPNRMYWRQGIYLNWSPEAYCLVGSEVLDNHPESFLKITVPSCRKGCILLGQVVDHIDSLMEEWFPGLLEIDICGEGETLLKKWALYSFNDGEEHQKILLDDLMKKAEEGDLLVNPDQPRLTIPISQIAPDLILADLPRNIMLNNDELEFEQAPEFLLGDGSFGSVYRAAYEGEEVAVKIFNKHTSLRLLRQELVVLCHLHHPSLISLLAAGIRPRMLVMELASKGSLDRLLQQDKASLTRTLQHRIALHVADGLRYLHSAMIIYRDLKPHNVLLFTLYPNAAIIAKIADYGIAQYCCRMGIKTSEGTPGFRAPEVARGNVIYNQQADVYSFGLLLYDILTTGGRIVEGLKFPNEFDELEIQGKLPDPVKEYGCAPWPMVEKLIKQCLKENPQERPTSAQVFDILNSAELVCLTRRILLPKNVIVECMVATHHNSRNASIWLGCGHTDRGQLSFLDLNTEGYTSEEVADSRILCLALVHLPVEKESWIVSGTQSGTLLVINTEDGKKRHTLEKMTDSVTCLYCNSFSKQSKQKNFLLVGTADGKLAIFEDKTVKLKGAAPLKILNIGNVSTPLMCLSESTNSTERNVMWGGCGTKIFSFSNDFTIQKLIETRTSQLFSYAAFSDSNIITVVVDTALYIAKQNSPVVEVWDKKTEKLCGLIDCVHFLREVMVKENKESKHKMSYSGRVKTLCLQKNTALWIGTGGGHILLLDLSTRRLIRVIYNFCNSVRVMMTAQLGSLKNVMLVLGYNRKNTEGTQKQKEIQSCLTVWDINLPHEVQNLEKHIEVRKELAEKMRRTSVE
Sequence of Leucine-rich repeat serine/threonine-protein kinase 2 (Mus musculus) (Q5S006 whole entry): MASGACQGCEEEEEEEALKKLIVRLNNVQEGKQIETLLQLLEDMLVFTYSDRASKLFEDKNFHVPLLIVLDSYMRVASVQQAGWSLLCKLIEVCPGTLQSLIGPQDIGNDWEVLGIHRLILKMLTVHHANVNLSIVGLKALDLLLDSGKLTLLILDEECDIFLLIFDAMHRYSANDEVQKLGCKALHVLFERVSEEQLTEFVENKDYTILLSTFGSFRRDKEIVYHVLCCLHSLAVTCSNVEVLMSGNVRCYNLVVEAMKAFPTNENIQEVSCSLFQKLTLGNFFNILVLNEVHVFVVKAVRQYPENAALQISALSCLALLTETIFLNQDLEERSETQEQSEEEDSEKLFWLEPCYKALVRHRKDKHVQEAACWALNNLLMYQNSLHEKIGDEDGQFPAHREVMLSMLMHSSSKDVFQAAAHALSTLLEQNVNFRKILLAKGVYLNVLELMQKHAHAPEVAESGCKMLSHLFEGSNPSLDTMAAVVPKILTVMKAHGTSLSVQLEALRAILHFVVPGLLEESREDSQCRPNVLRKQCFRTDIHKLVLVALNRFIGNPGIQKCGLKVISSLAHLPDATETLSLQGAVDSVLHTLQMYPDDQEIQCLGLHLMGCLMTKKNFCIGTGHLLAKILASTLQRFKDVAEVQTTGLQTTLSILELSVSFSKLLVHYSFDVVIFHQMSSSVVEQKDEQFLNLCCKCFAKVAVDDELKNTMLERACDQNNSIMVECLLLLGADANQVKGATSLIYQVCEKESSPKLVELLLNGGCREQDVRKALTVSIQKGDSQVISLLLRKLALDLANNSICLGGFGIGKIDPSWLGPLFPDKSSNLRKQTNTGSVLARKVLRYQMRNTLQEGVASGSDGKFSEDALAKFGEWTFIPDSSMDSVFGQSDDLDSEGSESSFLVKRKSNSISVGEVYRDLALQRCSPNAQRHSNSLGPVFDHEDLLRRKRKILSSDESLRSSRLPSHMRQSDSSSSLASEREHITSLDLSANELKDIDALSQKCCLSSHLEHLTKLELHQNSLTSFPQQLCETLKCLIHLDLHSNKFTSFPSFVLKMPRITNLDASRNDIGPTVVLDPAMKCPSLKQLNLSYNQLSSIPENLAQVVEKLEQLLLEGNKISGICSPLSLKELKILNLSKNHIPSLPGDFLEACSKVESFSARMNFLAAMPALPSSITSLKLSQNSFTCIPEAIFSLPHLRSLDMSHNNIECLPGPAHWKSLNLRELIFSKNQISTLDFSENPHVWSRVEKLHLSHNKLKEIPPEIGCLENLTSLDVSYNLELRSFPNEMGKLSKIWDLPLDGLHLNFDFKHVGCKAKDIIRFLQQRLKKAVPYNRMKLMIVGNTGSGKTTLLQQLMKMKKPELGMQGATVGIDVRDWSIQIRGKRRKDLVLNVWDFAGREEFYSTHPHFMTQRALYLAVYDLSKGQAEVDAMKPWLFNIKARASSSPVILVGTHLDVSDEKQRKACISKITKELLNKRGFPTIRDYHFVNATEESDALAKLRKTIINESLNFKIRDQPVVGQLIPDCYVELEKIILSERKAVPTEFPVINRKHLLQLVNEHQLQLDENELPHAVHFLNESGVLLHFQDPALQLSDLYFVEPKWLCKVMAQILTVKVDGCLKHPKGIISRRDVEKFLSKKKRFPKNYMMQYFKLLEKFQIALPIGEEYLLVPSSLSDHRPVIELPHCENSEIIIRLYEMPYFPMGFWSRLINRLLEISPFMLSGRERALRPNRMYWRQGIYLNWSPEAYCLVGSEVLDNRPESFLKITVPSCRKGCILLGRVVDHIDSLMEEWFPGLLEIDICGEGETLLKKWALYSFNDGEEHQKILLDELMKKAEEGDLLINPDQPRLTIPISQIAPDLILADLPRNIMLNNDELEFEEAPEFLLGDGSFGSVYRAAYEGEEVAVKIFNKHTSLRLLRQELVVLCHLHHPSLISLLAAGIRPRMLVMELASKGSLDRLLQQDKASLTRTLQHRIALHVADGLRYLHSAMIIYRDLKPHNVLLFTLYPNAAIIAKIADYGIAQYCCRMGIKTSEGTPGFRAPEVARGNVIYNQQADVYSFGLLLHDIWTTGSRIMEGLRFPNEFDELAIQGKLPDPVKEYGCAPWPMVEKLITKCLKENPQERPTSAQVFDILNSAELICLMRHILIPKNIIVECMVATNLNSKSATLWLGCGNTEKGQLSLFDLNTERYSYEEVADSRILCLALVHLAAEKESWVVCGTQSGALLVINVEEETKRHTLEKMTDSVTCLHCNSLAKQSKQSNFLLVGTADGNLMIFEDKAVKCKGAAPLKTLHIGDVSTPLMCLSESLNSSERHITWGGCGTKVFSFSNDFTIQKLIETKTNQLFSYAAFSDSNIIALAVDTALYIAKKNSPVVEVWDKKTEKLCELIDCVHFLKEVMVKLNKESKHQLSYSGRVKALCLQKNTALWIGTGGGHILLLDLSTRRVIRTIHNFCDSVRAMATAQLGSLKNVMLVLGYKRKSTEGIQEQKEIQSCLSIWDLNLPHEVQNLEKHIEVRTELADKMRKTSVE
Sequence of Leucine-rich repeat serine/threonine-protein kinase 2 (Homo sapiens), Q5S007 [G2019S] (Q5S007 whole entry G2019S, the tested form may be a part): as the sequence (Q5S007 whole entry, the tested form may be a part) above, with G2019S counted along it
Sequence of Leucine-rich repeat serine/threonine-protein kinase 2 (Homo sapiens, UniProt Q5S007, G2019S) (Q5S007 whole entry G2019S, the tested form may be a part): as the sequence (Q5S007 whole entry, the tested form may be a part) above, with G2019S counted along it

As to `N#Cc1cccc(-c2c[nH]c3ncnc(N4CCOCC4)c23)c1`, the result in the series filed under Mus musculus [1] and in the series filed under Mus musculus [3] was Active. Moreover, the “fold change (FC)” value in series [2] was 1.8 - 2.4.
One may read the inhibition as the relative decrease from the control value, in per cent. As usually defined, the IC50 is the midpoint of a concentration-inhibition curve. Turning to `O=C(Nc1nc2ccc(F)cc2s1)c1ccc(N2CCOCC2)cc1`, the inhibition was 66% in [4], “Dose-dependent effect” in [6] and 55% in series [7]. The inhibition result in [5] was “Active”. Further, the outcome in the series listed under Mus musculus [1] and in the series listed under Mus musculus [3] was Active. Moreover, in [8], the inhibition result was “inactive”. Further, the IC50 in series [9] is 180 nM; in [11] it was 170 nM. Also, the “fold change (FC)” value in series [2] is 1.8 - 2.4; in series [10] it was 2; in series [12], 1.58.
`Cc1cnc(-c2cnc(NCCNc3ccc(C#N)cn3)nc2-c2ccc(Cl)cc2Cl)[nH]1`: the inhibition entry in series [6] is “Dose-dependent effect”.
Take `O=C(Nc1nc2ccc(Br)cc2s1)c1ccc(N2CCOCC2)cc1`: the results for the inhibition in series [4], in [6] and in series [7] were 75%, “Dose-dependent effect” and 70%, respectively. For the same molecule, the inhibition entry in series [5], in [14], in series [15] and in series [16] was “Active” in each case. Further, the Papp at 2.5 h in [13] turned out to be 4.2 ×10⁻⁶ cm/s. Moreover, the result in the series filed under Mus musculus [1] and in the series listed under Mus musculus [3] was Active. For the same molecule, the inhibition entry in [8] is “inactive”. In addition, the results for the IC50 in series [9] and in series [11] were 260 nM and 510 nM, respectively. Further, the “fold change (FC)” value in [2] was 1.8 - 2.4; in series [10], 2; in series [12] it was 1.25.
In the case of `O=C(Nc1nc2ccc(F)cc2s1)c1ccccc1`, the figures for the inhibition in [4], in [6] and in [7] were 81%, “Dose-dependent effect” and 79%, respectively. Further, in [5], the inhibition entry is “Active”. The Papp at 2.5 h in series [13] was determined as 15 ×10⁻⁶ cm/s. For the same molecule, the result in the series listed under Mus musculus [1] and in the series filed under Mus musculus [3] was Active. In addition, the inhibition result in [8] was “inactive”. For the same molecule, the IC50 in series [9] and in series [11] was 520 nM throughout. Besides, the “fold change (FC)” value is 1.8 - 2.4 in [2], 2.29 in [10] and 1.43 in series [12].
In the case of `Cc1ccc2nc(NC(=O)c3ccc(N4CCOCC4)cc3)sc2c1`, the figures for the inhibition in [4] and in series [7] were 61% and 71%, respectively. Besides, the fold change (FC) in [10] was 1.79; in series [12], 1.76. Further, the IC50 in [11] came to 480 nM.
Take `CS(=O)(=O)c1ccc2nc(NC(=O)c3ccc(N4CCOCC4)cc3)sc2c1`: the inhibition in [4] worked out at 77%.
With `O=C(Nc1nc2ccc(C(F)(F)F)cc2s1)c1ccc(N2CCOCC2)cc1`, the inhibition in series [4] came out at 51%; in series [7], 69%. Further, the IC50 was found to be 280 nM in series [9] and 2270 nM in [11].
With `CCOc1ccc2nc(NC(=O)c3ccc(N4CCOCC4)cc3)sc2c1`, the figures for the inhibition in series [4] and in [7] were 80% and 85%, respectively. Besides, the IC50 in [11] is 300 nM.
As for `COc1ccc2nc(NC(=O)c3ccc(N4CCOCC4)cc3)sc2c1`, the figures for the inhibition in [4] and in series [7] were 73% and 93%, respectively. In series [9], the IC50 was 440 nM.
Take `O=C(Nc1nc2ccccc2s1)c1ccc(N2CCOCC2)cc1`: the inhibition was 75% in series [4], “Dose-dependent effect” in series [6], 85% in [7] and less than 35% in series [17]. Moreover, the inhibition entry in [5], in [14], in [15] and in [16] was “Active” each time. Also, the result in the series listed under Mus musculus [1] and in the series filed under Mus musculus [3] was Active. In [8], the inhibition entry is “inactive”. Besides, the IC50 in [9] stood at 370 nM. Moreover, the “fold change (FC)” value in series [2] is 1.8 - 2.4; in series [10] it was 2.2; in series [12] it was 3.25.
For `O=C(Nc1nc2ccc(Cl)cc2s1)c1ccc(N2CCOCC2)cc1`, the results for the inhibition in series [4] and in series [7] were 60% and 50%, respectively. In addition, in [11], the IC50 is 370 nM.
As to `O=C(CCCC(=O)c1ccccc1)Nc1nc2ccc(F)cc2s1`, in series [4], the inhibition is 11%.
Same read-out and setting: the result for `Cc1cccc2sc(NC(=O)c3ccc(N4CCOCC4)cc3)nc12` reads 18%; that for `COc1ccc2cc(C(=O)Nc3nc4ccc(F)cc4s3)ccc2c1`, 16%; that for `O=C(Nc1nc2c(Cl)cccc2s1)c1ccc(N2CCOCC2)cc1`, 32%.
Regarding `O=C(Nc1nc2ccc(F)cc2s1)c1ccc(Cl)cc1`, the inhibition amounted to 68% in series [4] and 67% in series [7]. For the same molecule, the concentration for half-maximal inhibition (IC50) was 5640 nM in series [9] and 4460 nM in series [11].
Consider `CCCOc1ccc2nc(NC(=O)c3ccc(N4CCOCC4)cc3)sc2c1`, for which the inhibition in series [4] was determined as 13%.
For the molecule `CC(C)c1ccc2nc(NC(=O)c3ccc(N4CCOCC4)cc3)sc2c1`, the inhibition in series [4] came to 48%; in series [7] it was 70%. In addition, the Papp at 2.5 h in series [13] was 4.3 ×10⁻⁶ cm/s. For the same molecule, the half-maximal inhibitory concentration (IC50) in series [9] is 1120 nM; in [11], 3490 nM. For the same molecule, the values for the fold change (FC) in series [10] and in [12] were 1.22 and 1.19, respectively.
`Cc1cc(-c2ccc3nc(Nc4ccccc4)nn3c2)cc(C)c1O`: the IC50 in series [9] and in [11] was 20 nM in each case.
In the case of `CCOC(=O)c1ccc2nc(NC(=O)c3ccc(N4CCOCC4)cc3)sc2c1`, in series [4], the inhibition is 22%.

Values taken from ChEMBL document CHEMBL4402549, “Benzothiazole-Based LRRK2 Inhibitors as Wnt Enhancers and Promoters of Oligodendrocytic Fate” (J Med Chem, 2020).
